Published values collected from several papers.
Each line is one published result; the experiments were not run side by side. ≈ marks a conversion by molar mass, not a printed value.
Method: broth dilution

| SMILES | organism | observed | strain | time | quantity | value |
| --- | --- | --- | --- | --- | --- | --- |
| CO/N=C(\C(=O)N[C@@H]1C(=O)N2C(C(=O)O)=C(CSc3nc(=O)c(=O)[nH]n3C)CS[C@H]12)c1csc(N)n1 | Neisseria gonorrhoeae | microbial growth | ATCC49226 | – | MIC | 0.008 µg/mL (≈ 0.0144 µM) |
| C[C@@H]1O[C@@H](OC[C@H]2O[C@@H](Oc3c(-c4ccc(O)c(O)c4)oc4cc(O)cc(O)c4c3=O)[C@H](O)[C@@H](O)[C@@H]2O)[C@H](O)[C@H](O)[C@H]1O | Streptococcus sobrinus | microbial killing | – | – | MBC | 400 µg/mL (≈ 655 µM) |
| Clc1ccc(COC(Cn2ccnc2)c2ccc(Cl)cc2Cl)c(Cl)c1 (centres unmarked) | Lodderomyces parapsilosis | microbial growth | – | – | MIC80 | 0.06 µg/mL (≈ 0.144 µM) |
| C/C(=N\C(=N)/N=C(\C)c1c(O)c2ccccc2oc1=O)c1c(O)c2ccccc2oc1=O | Aspergillus niger | microbial growth | – | 48 h | MIC | 62.5 µg/mL (≈ 145 µM) |
| O=C1OC[C@H]2OC(O)[C@H](O)[C@@H](O)[C@@H]2OC(=O)c2cc(O)c(O)c(O)c2-c2c(O)c(O)c3oc(=O)c4c(c(O)c(O)c5oc(=O)c2c3c54)-c2c1cc(O)c(O)c2O (mixture of isomers) | Streptococcus sobrinus | microbial growth | – | 24 h | MIC | 100 µg/mL |
| CC1CCC(C(C)C)C(OC2=C(Cl)C(=O)c3ccccc3C2=O)C1 (centres unmarked) | Aspergillus niger | microbial growth | – | – | MIC | 12 µg/mL (≈ 34.6 µM) |
| O=C(Nc1ccc(Br)cc1)c1ccc(COC(Cn2ccnc2)c2ccc(Cl)cc2Cl)cc1 (centres unmarked) | Lodderomyces parapsilosis | microbial growth | – | – | MIC80 | 0.125 µg/mL (≈ 0.229 µM) |
| COc1cc(C=O)ccc1OC1=C(Cl)C(=O)c2ccccc2C1=O | Aspergillus niger | microbial growth | – | – | MIC | 12 µg/mL (≈ 35 µM) |
| C/C(=N\C(=S)/N=C(\C)c1c(O)c2ccccc2oc1=O)c1c(O)c2ccccc2oc1=O | Aspergillus niger | microbial growth | – | 48 h | MIC | 3.9 µg/mL (≈ 8.7 µM) |
| O=C1O[C@H]2[C@@H]3OC(=O)c4cc(O)c(O)c(O)c4-c4c(O)c(O)c5oc(=O)c6c(c(O)c(O)c7oc(=O)c4c5c76)-c4c(cc(O)c(O)c4O)C(=O)OC[C@H]3OC(O)[C@@H]2OC(=O)c2cc(O)c(O)c(O)c2-c2c1cc(O)c(O)c2O (mixture of isomers) | Streptococcus sobrinus | microbial killing | – | – | MBC | 200 µg/mL |
| O=C(Nc1cccc(F)c1)c1ccc(COC(Cn2ccnc2)c2ccc(Cl)cc2Cl)cc1 (centres unmarked) | Lodderomyces parapsilosis | microbial growth | – | – | MIC80 | 0.125 µg/mL (≈ 0.258 µM) |
| C/C(=N\C1CCCCC1/N=C(\C)c1c(O)c2ccccc2oc1=O)c1c(O)c2ccccc2oc1=O (centres unmarked) | Aspergillus niger | microbial growth | – | 48 h | MIC | 15.6 µg/mL (≈ 32.1 µM) |
| O=C(Nc1ccc(F)cc1)c1ccc(COC(Cn2ccnc2)c2ccc(Cl)cc2Cl)cc1 (centres unmarked) | Lodderomyces parapsilosis | microbial growth | – | – | MIC80 | 0.125 µg/mL (≈ 0.258 µM) |
| C/C(=N\N=C(/C)c1c(O)c2ccccc2oc1=O)c1c(O)c2ccccc2oc1=O | Aspergillus niger | microbial growth | – | 48 h | MIC | 125 µg/mL (≈ 309 µM) |
| O=C(O[C@@H]1O[C@@H]2COC(=O)c3cc(O)c(O)c(O)c3-c3c(cc(O)c(O)c3O)C(=O)O[C@H]([C@H]1O)[C@@H]2O)c1cc(O)c(O)c(O)c1 | Streptococcus sobrinus | microbial killing | – | – | MBC | 400 µg/mL (≈ 630 µM) |
| COc1ccc(NC(=O)c2ccc(COC(Cn3ccnc3)c3ccc(Cl)cc3Cl)cc2)cc1 (centres unmarked) | Lodderomyces parapsilosis | microbial growth | – | – | MIC80 | 0.125 µg/mL (≈ 0.252 µM) |
| O=c1oc2c(O)c(O)cc3c(=O)oc4c(O)c(O)cc1c4c23 | Streptococcus sobrinus | microbial killing | – | – | MBC | 200 µg/mL (≈ 662 µM) |
| O=C(Nc1ccccc1)c1ccc(COC(Cn2ccnc2)c2ccc(Cl)cc2Cl)cc1 (centres unmarked) | Lodderomyces parapsilosis | microbial growth | – | – | MIC80 | 0.125 µg/mL (≈ 0.268 µM) |
| Oc1cc(O)c2c(c1)O[C@H](c1cc(O)c(O)c(O)c1)[C@@H](O)C2 | Streptococcus sobrinus | microbial growth | – | 24 h | MIC | 100 µg/mL (≈ 327 µM) |
| C/C(=N\c1nc(N)nc(/N=C(\C)c2c(O)c3ccccc3oc2=O)n1)c1c(O)c2ccccc2oc1=O | Aspergillus niger | microbial growth | – | 48 h | MIC | 31.2 µg/mL (≈ 62.7 µM) |
